In article PMC7042484 (Redox Biology, 2020):

Tests used:
[1] = system: C-terminal mutant dehydrogenase domain of bacterial NOX5; experiment: NADPH-depletion assay on C-terminal mutant NOX5 dehydrogenase domain; format: biochemical, Cylindrospermum stagnale; details: 100 μM inhibitor, C-terminal (PWLEL) low-activity mutant
human NOX2 = target: T1, human NOX2 (Homo sapiens, UniProt P04839); experiment: Initial evaluation on NOX2 membrane preparations; format: biochemical
T1 sequence (P04839 2-570 limits assumed): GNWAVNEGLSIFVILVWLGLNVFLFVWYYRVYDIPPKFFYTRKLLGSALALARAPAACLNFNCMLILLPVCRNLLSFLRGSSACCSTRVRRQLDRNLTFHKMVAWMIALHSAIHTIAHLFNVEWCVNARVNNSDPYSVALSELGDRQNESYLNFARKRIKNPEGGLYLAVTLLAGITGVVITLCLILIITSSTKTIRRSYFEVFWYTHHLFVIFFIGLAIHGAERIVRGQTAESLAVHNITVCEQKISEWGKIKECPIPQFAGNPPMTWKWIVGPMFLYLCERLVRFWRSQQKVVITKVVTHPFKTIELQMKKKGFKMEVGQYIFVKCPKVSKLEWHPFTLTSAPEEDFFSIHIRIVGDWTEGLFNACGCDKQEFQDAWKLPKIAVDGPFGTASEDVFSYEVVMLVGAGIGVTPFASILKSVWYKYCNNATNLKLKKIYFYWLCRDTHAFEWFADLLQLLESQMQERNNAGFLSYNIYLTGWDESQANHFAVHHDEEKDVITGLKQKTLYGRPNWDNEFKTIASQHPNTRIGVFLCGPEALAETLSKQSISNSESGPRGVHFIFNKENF
T1 sequence (P13498 2-195 partner limits assumed): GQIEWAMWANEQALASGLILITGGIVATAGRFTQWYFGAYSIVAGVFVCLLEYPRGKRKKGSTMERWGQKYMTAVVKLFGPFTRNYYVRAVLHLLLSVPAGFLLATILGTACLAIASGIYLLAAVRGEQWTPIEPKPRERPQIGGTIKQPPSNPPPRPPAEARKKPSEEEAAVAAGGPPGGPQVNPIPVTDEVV

human NOX4 = target: T2, human NOX4 (Homo sapiens, UniProt Q9NPH5); experiment: Initial evaluation on NOX4 membrane preparations; format: biochemical
T2 sequence (Q9NPH5 1-578): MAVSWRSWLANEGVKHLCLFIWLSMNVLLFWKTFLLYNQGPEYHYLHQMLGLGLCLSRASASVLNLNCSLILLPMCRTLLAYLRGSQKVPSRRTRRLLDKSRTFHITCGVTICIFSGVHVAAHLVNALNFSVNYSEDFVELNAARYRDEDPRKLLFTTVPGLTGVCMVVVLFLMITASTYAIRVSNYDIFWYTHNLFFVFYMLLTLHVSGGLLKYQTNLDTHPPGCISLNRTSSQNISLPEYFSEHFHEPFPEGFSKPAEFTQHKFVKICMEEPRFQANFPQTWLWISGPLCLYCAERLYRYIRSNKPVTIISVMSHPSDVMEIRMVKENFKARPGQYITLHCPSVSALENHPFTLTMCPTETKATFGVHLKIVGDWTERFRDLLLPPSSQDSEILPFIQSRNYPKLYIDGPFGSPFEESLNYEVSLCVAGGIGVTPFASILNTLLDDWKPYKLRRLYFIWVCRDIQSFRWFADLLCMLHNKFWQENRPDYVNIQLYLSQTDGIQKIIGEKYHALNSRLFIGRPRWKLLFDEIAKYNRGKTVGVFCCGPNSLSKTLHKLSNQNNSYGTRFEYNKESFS
T2 sequence (P13498 2-195 partner limits assumed): T1 sequence (P13498 2-195 partner limits assumed)
How it was run: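 NOX4-p22 membranes from transfected HEK293 EBNA-1 cells, compound 100 μM, 10 min preincubation at 4 °C in PBS. Amplex Red: 100 μg membranes, 12.5 μM Amplex Red, 0.02 U/ml HRP, 40 μM FAD, started with 40 μM NADPH, ex 572/em 583 nm. CBA: 50 μg membranes, 20 μM FAD, then 200 μM coumarin boronic acid and 50 μM NADPH, ex 320/em 430 nm.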

[2] = system: C668S mutant of the NOX5 dehydrogenase domain; experiment: Enzymatic assay on C668S mutant NOX5 dehydrogenase domain; format: biochemical, Cylindrospermum stagnale; details: enzymatic assays
How it was run: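 Purified strep-tagged C. stagnale NOX5 dehydrogenase domain (residues 413–693), C668S mutant, 1 μM in 50 mM Hepes pH 7.5 without added FAD. Run at 25 °C in a thermostatted spectrophotometer; rates followed as NADPH oxidation at 340 nm.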

For `c1ccc(Cn2nnc3c(Sc4nc5ccccc5o4)ncnc32)cc1` [VAS2870, 3-benzyl-7-(2-benzoxazolyl)thio-1,2,3-triazolo[4,5-d]pyrimidine], the “inhibition of the mutant dehydrogenase” value [1] was 20–30%, the inhibition at 100 µM (human NOX2; read-out: inhibition of NOX2) was 40 to 70% and the “inhibition of NOX2 with long incubation” value (human NOX2; sufficiently long incubation times (Fig. 7B)) was “became significant”. The “inhibition of NOX4 (in words)” value (human NOX4; 100 μM compound, membranes) was “powerful NOX4 inhibitors”, the inhibition at 100 µM (human NOX4; read-out: inhibition of NOX4) was 40 to 70% and the “inhibition of the C668S mutant domain” value [2] was “could not inhibit the mutant domain”.
